Active and inactive are the calls of the source. The calls are words filed in the database; no cut-off is given here.
How the values were obtained:
Thoracic aorta [1] = assay: Vasorelaxing activity in Wistar rat endothelium-denuded thoracic aorta ring assessed as reduction in 30 mM KCl-induced contraction after 15 mins in presence of 1 uM glibenclamide; assay type: functional, tissue-based; conditions: 0.25 h, in the assay text read “endothelium-intact” for “endothelium-denuded”
Summary of the method: (§1)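 Female Wistar rat aortic rings were contracted with 30 mM KCl while continuously bathed in 1 or 10 µM glibenclamide. Compound in DMSO was added cumulatively up to 300 µM, each step held ≥15 min to a plateau. EC50 was derived by non-linear regression and compared with the EC50 obtained without glibenclamide.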

Thoracic aorta [2] = assay: Vasorelaxing activity in Wistar rat endothelium-denuded thoracic aorta ring assessed as reduction in 30 mM KCl-induced contraction after 15 mins in presence of 10 uM glibenclamide; assay type: functional, tissue-based; conditions: 0.25 h, in the assay text read “endothelium-intact” for “endothelium-denuded”; summary of the method: as §1
Thoracic aorta [3] = assay: Vasorelaxing activity in Wistar rat endothelium-denuded thoracic aorta ring assessed as reduction in 80 mM KCl-induced contraction after 15 mins; assay type: functional, tissue-based; conditions: 0.25 h, in the assay text read “endothelium-intact” for “endothelium-denuded”
Summary of the method: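 Female Wistar rat aortic rings were depolarized with an 80 mM KCl solution (NaCl 43.6 mM). Once the plateau was reached, compound in DMSO was added cumulatively up to 300 µM. EC50 was obtained by non-linear regression of concentration-response curves.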

Trachea [4] = assay: Tracheorelaxant activity in Wistar rat trachea tonus assessed as reduction in 30 mM KCl-induced contraction after 15 mins; assay type: functional, tissue-based; conditions: 0.25 h
Summary of the method: (§2)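 Trachea rings (3-4 mm) from female Wistar rats were held in a 10 ml organ bath under the same conditions as the aorta and contracted with 30 mM KCl. Compound in DMSO was added cumulatively. EC50 was derived by non-linear regression; Emax is % relaxation at 100 µM.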

Trachea [5] = assay: Tracheorelaxant activity in Wistar rat trachea tonus assessed as reduction in 30 mM KCl-induced contraction at 100 uM after 15 mins relative to control; assay type: functional; conditions: 0.25 h; summary of the method: as §2
Trachea/thoracic aorta = assay: Ratio of EC50 for Wistar rat trachea tonus to EC50 for Wistar rat endothelium-denuded thoracic aorta ring; assay type: functional; conditions: in the assay text read “endothelium-intact” for “endothelium-denuded”
Summary of the method: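 Ratio of trachea EC50 to aorta EC50, both measured against 30 mM KCl contraction in female Wistar rat rings, with cumulative compound addition in DMSO and EC50 from non-linear regression.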

VSMC [6] = assay: Induction of elastin synthesis in rat VSMC at 50 uM after 48 hrs by ELISA relative to control; assay type: functional
Summary of the method: (§3)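 Rat aortic VSMCs (collagenase/elastase digestion of intima-media, grown in DMEM 20% FBS on gelatin) serum-starved overnight in 1% FBS-DMEM, seeded 25000 cells/well, then exposed 48 h to compound in DMSO (<1% final); DMSO-only negative control, diazoxide reference. Fixed cells immunostained for elastin with HRP secondary, TMB substrate, absorbance 450 nm; 5-7 wells per concentration.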

VSMC [7] = assay: Induction of elastin synthesis in rat VSMC at 20 uM after 48 hrs by ELISA; assay type: functional, cell-based; summary of the method: as §3
Thoracic aorta [8] = assay: Vasorelaxing activity in Wistar rat endothelium-intact thoracic aorta ring assessed as reduction in 30 mM KCl-induced contraction after 15 mins; conditions: 0.25 h
Thoracic aorta [9] = assay: Vasorelaxing activity in Wistar rat endothelium-intact thoracic aorta ring assessed as reduction in 30 mM KCl-induced contraction at 300 uM after 15 mins relative to DMSO; conditions: 0.25 h
[10] = Ionozation constant, pKa of the compound at pH 3 to 12 at 25 degC by UV/VIS spectrophotometric method; assay type: physicochemical

SMILES | EC50 (Thoracic aorta [8]) [µM] | Emax (Thoracic aorta [9]) [%] | also measured
Cc1ccc(OCc2ccccc2)c(C(C)NC(=O)NS(=O)(=O)c2ccc(Cl)cc2)c1 (racemic) | 65.3 | 126 | EC50 (Thoracic aorta [1]): 90.5 µM; EC50 (Thoracic aorta [2]): 69.3 µM; EC50 (Thoracic aorta [3]): 60.9 µM; EC50 (Trachea [4]): 30.4 µM; Emax (Trachea [5]): 172%; Ratio EC50 (Trachea/thoracic aorta): 0.5; Activity (VSMC [6]): inactive; Activity (VSMC [7]): inactive
COc1ccc(CCN(C)CCCC(C#N)(c2ccc(OC)c(OC)c2)C(C)C)cc1OC (centres undefined) [VERAPAMIL] | 0.06 |  | EC50 (Thoracic aorta [1]): 0.07 µM; EC50 (Thoracic aorta [2]): 0.07 µM; EC50 (Thoracic aorta [3]): 0.05 µM; EC50 (Trachea [4]): 0.89 µM; Ratio EC50 (Trachea/thoracic aorta): 28.7
CCOc1ccc(Br)cc1C(C)NC(=O)N(C)S(=O)(=O)c1ccccc1 (racemic) | 19.8 | 104 | EC50 (Trachea [4]): 8.4 µM; Emax (Trachea [5]): 137%; Ratio EC50 (Trachea/thoracic aorta): 0.4
CCOc1ccc(Cl)cc1C(C)NC(=O)N(C)S(=O)(=O)c1ccccc1 (centres undefined) | 10.5 | 104 | Activity (VSMC [6]): Active; Activity (VSMC [7]): inactive
CC1=Nc2ccc(Cl)cc2S(=O)(=O)N1 [DIAZOXIDE] |  |  | Activity (VSMC [6]): 92%; Activity (VSMC [7]): inactive
COc1ccc(Br)cc1C(C)NC(=O)N(C)S(=O)(=O)c1ccc(Cl)cc1 (racemic) | 19.1 | 93.6 | EC50 (Trachea [4]): 39.3 µM; Emax (Trachea [5]): 125%; Ratio EC50 (Trachea/thoracic aorta): 2
COc1ccc(OC)c(CNC(=O)N(C)S(=O)(=O)c2ccccc2)c1 | 21.3 | 100 | EC50 (Trachea [4]): 18.5 µM; Emax (Trachea [5]): 150%; Ratio EC50 (Trachea/thoracic aorta): 0.9
CCOc1ccc(F)cc1C(C)NC(=O)NS(=O)(=O)c1ccccc1 (racemic) | > 300 | 46.4 | 
COc1ccc(Br)cc1C(C)NC(=O)NS(=O)(=O)c1ccc(Cl)cc1 (racemic) | 80.9 | 82.6 | 
Cc1ccc(OCc2ccccc2)c(C(C)NC(=O)N(C)S(=O)(=O)c2ccc(Cl)cc2)c1 (racemic) | 142 | 76.9 | 
COc1ccc(Br)cc1C(C)NC(=O)NS(=O)(=O)c1ccc(C)cc1 (racemic) | > 300 | 67.6 | 
CC(C)Oc1ccc(Br)cc1C(C)NC(=O)N(C)S(=O)(=O)c1ccc(Cl)cc1 (racemic) | 43.2 | 93.7 | 
CC1(C)Oc2ccc(C#N)cc2[C@H](N2CCCC2=O)[C@H]1O [(-)-CROMAKALIM] | 0.13 |  | EC50 (Thoracic aorta [1]): 3.4 µM; EC50 (Thoracic aorta [2]): 87.2 µM; EC50 (Thoracic aorta [3]): 191 µM; EC50 (Trachea [4]): 124 µM; Emax (Trachea [5]): 70.1%; Ratio EC50 (Trachea/thoracic aorta): 956.9
CC(NC(=O)NS(=O)(=O)c1ccc(Cl)cc1)c1ccccc1OCc1ccccc1 (racemic) | 157 | 103 | 
CC(NC(=O)NS(=O)(=O)c1ccc(Cl)cc1)c1cc(Br)ccc1OCc1ccccc1 (racemic) | 57.5 | 95.1 | EC50 (Thoracic aorta [1]): 78.4 µM; EC50 (Thoracic aorta [2]): 54.6 µM; EC50 (Thoracic aorta [3]): 61.6 µM; EC50 (Trachea [4]): 30.8 µM; Emax (Trachea [5]): 161%; Ratio EC50 (Trachea/thoracic aorta): 0.5; Activity (VSMC [6]): Active; Activity (VSMC [7]): inactive; pKa [10]: 5.31
COc1ccc(OC)c(CNC(=O)N(C)S(=O)(=O)c2ccc(Cl)cc2)c1 | 18.2 | 93.6 | 
COc1ccc(OC)c(CNC(=O)N(C)S(=O)(=O)c2ccc(C)cc2)c1 | 20.9 | 92.7 | 
COc1ccc(OC)c(CNC(=O)NS(=O)(=O)c2ccc(Cl)cc2)c1 | > 300 | -28 | 
Cc1ccc(S(=O)(=O)NC(=O)NC(C)c2cc(Br)ccc2OCc2ccccc2)cc1 (racemic) | 138 | 92.5 | 
CCOc1ccc(F)cc1C(C)NC(=O)N(C)S(=O)(=O)c1ccccc1 (racemic) | 11.5 | 106 | 

SMILES | EC50 (Thoracic aorta [8]) [µM] | Emax (Thoracic aorta [9]) [%] | also measured
Cc1ccc(OCc2ccccc2)c(C(C)NC(=O)N(C)S(=O)(=O)c2ccccc2)c1 (centres undefined) | 68.2 | 86.1 | 
COc1ccc(F)cc1C(C)NC(=O)NS(=O)(=O)c1ccc(Cl)cc1 (racemic) | > 300 | 54.7 | 
Cc1ccc(S(=O)(=O)N(C)C(=O)NC(C)c2cc(Br)ccc2OC(C)C)cc1 (racemic) | 34.7 | 102 | 
COc1ccc(Cl)cc1C(C)NC(=O)NS(=O)(=O)c1ccccc1 (racemic) | > 300 | 16.4 | 
COc1ccc(F)cc1C(C)NC(=O)NS(=O)(=O)c1ccc(C)cc1 (racemic) | > 300 | -4.5 | 
CC(C)Oc1ccc(Br)cc1C(C)NC(=O)NS(=O)(=O)c1ccccc1 (racemic) | 143 | 73.2 | 
COc1ccc(Br)cc1C(C)NC(=O)N(C)S(=O)(=O)c1ccc(C)cc1 (centres undefined) | 19.1 | 97.7 | EC50 (Trachea [4]): 12.8 µM; Emax (Trachea [5]): 143%; Ratio EC50 (Trachea/thoracic aorta): 0.7
CC(NC(=O)N(C)S(=O)(=O)c1ccccc1)c1ccccc1OCc1ccccc1 (racemic) | 21.7 | 92.3 | 
Cc1ccc(S(=O)(=O)NC(=O)NC(C)c2ccccc2OCc2ccccc2)cc1 (racemic) | > 200 | 84.7 | 
CCOc1ccc(F)cc1C(C)NC(=O)NS(=O)(=O)c1ccc(Cl)cc1 (racemic) | > 300 | 52.7 | 
CCOc1ccc(Cl)cc1C(C)NC(=O)N(C)S(=O)(=O)c1ccc(C)cc1 (racemic) | 12.2 | 106 | 
COc1ccc(Br)cc1C(C)NC(=O)N(C)S(=O)(=O)c1ccccc1 (racemic) | 16.8 | 98 | EC50 (Trachea [4]): 8.4 µM; Emax (Trachea [5]): 125%; Ratio EC50 (Trachea/thoracic aorta): 0.5
Cc1ccc(S(=O)(=O)N(C)C(=O)NC(C)c2ccccc2OCc2ccccc2)cc1 (racemic) | 31 | 93.2 | 
COc1ccc(Cl)cc1C(C)NC(=O)N(C)S(=O)(=O)c1ccccc1 (racemic) | 7.2 | 103 | EC50 (Thoracic aorta [1]): 6.7 µM; EC50 (Thoracic aorta [2]): 8.6 µM; EC50 (Thoracic aorta [3]): 5.3 µM; EC50 (Trachea [4]): 1.7 µM; Emax (Trachea [5]): 154%; Ratio EC50 (Trachea/thoracic aorta): 0.2; Activity (VSMC [6]): Active; Activity (VSMC [7]): Active
COc1ccc(Cl)cc1C(C)NC(=O)N(C)S(=O)(=O)c1ccc(Cl)cc1 (racemic) | 20 | 103 | 
CC(C)Oc1ccc(Br)cc1C(C)NC(=O)NS(=O)(=O)c1ccc(Cl)cc1 (racemic) | 122 | 100 | 
CCOc1ccc(Br)cc1C(C)NC(=O)NS(=O)(=O)c1ccc(C)cc1 (racemic) | > 300 | 62.2 | 
CCOc1ccc(Br)cc1C(C)NC(=O)N(C)S(=O)(=O)c1ccc(Cl)cc1 (racemic) | 55.7 | 71 | 
CCOc1ccc(Cl)cc1C(C)NC(=O)NS(=O)(=O)c1ccc(Cl)cc1 (racemic) | 281 | 69.7 | 

Source: ChEMBL document CHEMBL4145465, “Design, synthesis and biological evaluation of novel ring-opened cromakalim analogues with relaxant effects on vascular and respiratory smooth muscles and as stimulators of elastin synthesis” (Eur J Med Chem, 2018)
